Compound activity from PubChem BioAssay.
HCV core dimer: inhibitors of HCV core protein dimerization, primary screen, biochemical, TR-FRET, high-throughput; TR-FRET GST/Flag-core106 dimerization, 1536-well; inhibition, % at 5 µM; 0.33% of 300,000 active; AID 1899, 2009;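 active = inhibition above the mean of all tested compounds plus 3 SD, set per screening campaign, cut at about 45% in these data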
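System – GST-tagged and Flag-tagged HCV core protein residues 1-106 · Repeats – one well for each compound · Technique – TR-FRET 671 and 617 nm emission · Doses – one concentration, 5 µM, in 0.5% DMSO · Times – 4 h, 22.5 °C incubation · Also added – Eu donor and XL665 acceptor anti-tag antibodies · Measure – percent inhibition of core106 dimerization signal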
ZTA counter: blocks Epstein-Barr virus ZTA, an EBNA-1 counter-screen; P03206; ZTA-DNA binding, fluorescence polarization; inhibition, % at 11 µM; 0.15% of 320,000 active; in the data active = inhibition above about 33%
EBV gp42 block: Epstein-Barr virus gp42 inhibitors, primary screen, biochemical, uHTS, fluorescence polarization; AID 1085, 2008; Fluorescence polarization binding assay, mP read-out; Glycoprotein 42 (Epstein-Barr virus (strain AG876)), Q1HVG2; inhibition, % (tested at 21.74 µM); 0.42% of 220,000 active; in the data active = inhibition above about 50%
Target sequence (Q1HVG2 whole entry, looked up): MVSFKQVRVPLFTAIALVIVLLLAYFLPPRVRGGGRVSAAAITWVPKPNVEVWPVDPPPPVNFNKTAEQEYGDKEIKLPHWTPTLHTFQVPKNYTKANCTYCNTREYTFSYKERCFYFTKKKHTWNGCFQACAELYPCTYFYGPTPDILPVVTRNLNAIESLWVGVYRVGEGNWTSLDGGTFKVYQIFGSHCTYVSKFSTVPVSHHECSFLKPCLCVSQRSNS
EBNA-1 inh: EBNA-1 DNA-binding inhibitors, primary screen, biochemical, fluorescence polarization | inhibition, % at 14.8 µM | 0.34% of 300,000 active | AID 1950, 2009; in the data active = inhibition above about 28%
GPR7 antagonist: GPR7 receptor antagonists, primary screen, cell-based, fluorescence, single concentration; Neuropeptides B/W receptor type 1 (Homo sapiens), P48145; GPR7-expressing cells, fluorescence antagonist assay; inhibition, % at 4.4 µM; 1.1% of 290,000 active; in the data active = inhibition above about 16%, passing the limit was not always enough;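 note: cells stimulated with the agonist NPW; 0% = agonist with vehicle and 100% = vehicle without agonist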
Target sequence (P48145 whole entry, looked up): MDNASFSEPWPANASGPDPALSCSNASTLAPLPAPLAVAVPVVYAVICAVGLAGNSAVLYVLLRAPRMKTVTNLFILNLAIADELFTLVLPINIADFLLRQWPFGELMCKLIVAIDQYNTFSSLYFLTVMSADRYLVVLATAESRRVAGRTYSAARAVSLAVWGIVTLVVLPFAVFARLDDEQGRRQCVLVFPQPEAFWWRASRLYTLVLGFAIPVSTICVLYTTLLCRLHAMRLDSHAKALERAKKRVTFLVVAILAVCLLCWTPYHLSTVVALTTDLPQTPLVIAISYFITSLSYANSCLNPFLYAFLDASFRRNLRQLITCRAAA
HCV NS3 hel inh: inhibitors of HCV NS3 helicase, primary screen, biochemical, Cy5 molecular beacon fluorescence | 0.56% of 290,000 active | Hepatitis C virus NS3 helicase | inhibition, % at 10.9 µM | AID 1800, 2009 | NS3 helicase DNA unwinding;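 active = inhibition above the mean of all tested compounds plus 3 SD, set per campaign, cut at about 35% in these data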;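 note: 0% = DMSO wells and 100% = thioflavine S control wells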
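Assay system – hepatitis C virus NS3 helicase domain fragment enzyme · Buffer or medium – MOPS pH 6.5, MgCl2, DTT, Tween20, BSA · Reagent – Cy5/quencher beacon DNA duplex and ATP to start · Compound – single 10.9 µM dose · Timing – 1 h at 25 °C · Technique – Cy5 beacon fluorescence read at start and 1 h · Measure – % inhibition of unwinding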
The depositor's hits bear a star; nt = no result shown. An excerpt weighted towards active compounds, which were near 2.3% of everything screened.

SMILES	HCV core dimer	ZTA counter	EBV gp42 block	EBNA-1 inh	GPR7 antagonist	HCV NS3 hel inh
CC(C)C(C)NC(=O)COc1ccc(-c2ccccc2)cc1 (centres undefined)	6	19	-5	6	2	3
COc1ccc(C(=O)NCc2ccc(-n3cccc3)cc2)cc1OC	0	-13	-8	0	1	15
Cc1occc1-c1nnc(SCC(=O)c2c[nH]c3ccccc23)n1C	-5	5	144*	-7	-11	2
COc1ccc(C(=O)NCCc2ccc(F)cc2)cc1OC	-2	4	-10	-2	-7	-5
Cc1nc(C)c(-c2ccn(S(=O)(=O)c3ccc(Cl)cc3)n2)o1	0	-1	-18	4	19*	13
CN1CSC2=C(C#N)C(c3cccc(OCc4ccccc4)c3)CC(=O)N2C1 (centres undefined)	9	8	-17	5	-3	22
Cn1nc([N+](=O)[O-])c(C(C#N)c2nc3ccccc3n2C)c(Cl)c1=O (centres undefined)	-6	-2	80*	-3	-1	8
CCOC(=O)C1(Cc2cccc(OC)c2)CCN(Cc2cccn2-c2nccs2)CC1	4	2	-6	-16	7	-12
CCN(CC)C(=O)COc1ccc(-c2nnc(Nc3ccc(OC)c(C(=O)NC)c3)c3ccccc23)cc1	1	-6	-10	-7	19*	22
CC(C)Oc1ccc(NC(N)=O)cc1	-4	-14	-2	-6	-8	-11
COc1ccc(-c2nnn(CC(=O)N(Cc3ccccc3Cl)C(C(=O)NCC3CCCO3)c3ccco3)n2)cc1 (centres undefined)	3	-5	-13	2	-10	-6
O=C1c2cccc3c(N4CCCCC4)ccc(c23)C(=O)N1c1ccccn1	8	-3	129*	-2	4	-8
CC(=O)c1ccc2c(c1)C1C=CCC1C(c1ccc(S(=O)(=O)N3CCOCC3)cc1)N2 (centres undefined)	79*	2	6	5	-6	10
COc1ccc(-c2nnc(Nc3ccc(S(=O)(=O)Nc4nccs4)cc3)c3ccccc23)cc1	nt	nt	52*	nt	-20	13
Cn1c(=O)[nH]c2cc(Cl)cnc21	-4	-13	63*	-1	-7	-3
CCS(=O)(=O)N1Cc2ccccc2CC1C(=O)N(C)CC(=O)Nc1ccc(F)c(F)c1F (centres undefined)	2	-8	nt	6	nt	nt
Cc1ccc2nc3c(cc(S(=O)(=O)c4ccccc4)c(=N)n3Cc3ccco3)c(=O)n2c1	13	7	20	4	-10	22
O=C(NCC1CCCO1)c1cc2c(=O)[nH]c3ccccc3c2s1 (centres undefined)	0	-25	-2	-3	-7	0
O=C(CCCN1C(=O)/C(=C\c2ccco2)SC1=S)Nc1ccc2ccccc2c1	46*	11	-30	-2	-11	21
C/C(=N\NC(=O)c1nnn(-c2nonc2N)c1-c1ccc2c(c1)OCO2)c1cccs1	-5	-8	nt	-9	-14	6
CC1CCC(C(C)C)C(OC(=O)Cn2c(-c3ccc(Br)cc3)[n+](C)c3ccccc32)C1 (centres undefined)	-3	-4	-7	-6	74*	-41
COc1ccc(NC(=O)CN2C(=O)/C(=C3\SC(=S)N(C4CCS(=O)(=O)C4)C3=O)c3ccccc32)cc1 (centres undefined)	8	-11	61*	-2	-2	4
CC(C)c1cc(=O)oc2c3c4c(cc12)CCCN4CCC3	11	3	51*	7	6	7
CSc1ccc(/C=C(\NC(=O)c2ccccc2)C(=O)NCCN2CCOCC2)cc1	4	-1	nt	-17	-6	-7
CC1=NN(S(=O)(=O)c2ccc(Cl)cc2Cl)C(=O)c2ccccc2O1	1	2	-8	-12	-17	-1
SMILES	HCV core dimer	ZTA counter	EBV gp42 block	EBNA-1 inh	GPR7 antagonist	HCV NS3 hel inh
COc1cccc(CN2C(=O)c3cccc(N)c3C2=O)c1	2	-15	59*	-5	-2	-1
Cc1ccc(C(=O)Nc2cc(-c3ccn[nH]3)c(C)n(N)c2=O)cc1	-1	7	-10	2	-5	-9
COc1ccc(NC(=O)C2CCC(=O)N2C(=O)OCc2ccccc2)cc1 (centres undefined)	-2	14	nt	-17	-3	18
CN(C[C@H](Cc1ccccc1)N(C[C@H](c1ccccc1)N(CCc1ccccc1)N=O)N=O)N=O	20	7	-10	4	0	-11
C#CCOCCOCCOCCNc1nc(N2CCN(C(=O)CCCCCCCCCCNC(=O)[C@H]([C@@H](C)CC)n3cc(CCCCCN)nn3)CC2)nc(N2CCN(C(=O)CCCCCCCCCCNC(=O)[C@@H]([C@H](C)CC)n3cc(CCCCCN)nn3)CC2)n1	-4	65*	nt	-5	nt	nt
CCOc1nc(C)ccc1-c1noc(-c2cccnc2)n1	4	7	nt	-4	-16	0
CC1(C)CC(NC(=O)c2ccccc2F)CC(C)(C)N1	-28	5	nt	0	-11	15
CC1Oc2ccccc2C=C1/C=C1/SC(N2CCOCC2)=NC1=O (centres undefined)	1	2	-5	-12	-10	-3
COc1cc(Cl)cc(C=O)c1OCC(=O)O	1	2	-5	-22	-9	7
N=c1n(CCN2CCCC2)c2ccccc2n1CC(O)c1ccc(Cl)c(Cl)c1 (centres undefined)	-2	-5	-24	2	39*	-30
Cc1sccc1C1C(C#N)=C(N)SC(N)=C1C#N	60*	3	-64	9	-14	16
Cc1c(/C=N/NC(=O)c2ccc(O)cc2)c2ccccn2c1C(=O)c1ccc(F)cc1	0	30	-19	0	20*	12
C=CC[n+]1c(/C=C2\C=Cc3cc(C)ccc3N2CC)ccc2ccccc21	-7	-10	-7	1	35*	-9
N#Cc1c(NC(=O)CSc2ncnc3sccc23)oc(-c2ccco2)c1-c1ccco1	50*	15	-24	-5	2	26
CC(=O)Nc1cccc(C(=O)/C=C/c2ccc(Br)cc2)c1	7	15	-18	-7	20*	-17
Cc1cc(C)n2c(SC/C(O)=C(\C#N)c3nc4ccccc4[nH]3)nnc2n1	75*	24	67*	14	-15	15
CCC(NC(=O)Nc1nnc(C(F)(F)F)s1)(C(F)(F)F)C(F)(F)F	-3	11	-20	3	29*	7
O=[N+]([O-])c1ccccc1NCCNS(=O)(=O)c1ccc(Cl)cc1	0	6	-7	-2	-12	-9
O=C(Nc1cnn(Cc2ccc(F)cc2)c1)c1cc(-c2cccs2)on1	8	13	-2	8	-1	7
C=CCN1C(=O)c2ccccc2Sc2ccc(C(=O)NCC(OC)OC)cc21	-5	-2	nt	-10	-2	-7
CC(C)CNc1nc(Oc2ccc(=O)[nH]n2)nc(N2CCOCC2)n1	-2	6	-17	0	-1	0
COc1ccc(NC(=O)NN2CCN(C)CC2)cc1	nt	nt	nt	nt	-5	5
COc1ccc(C(C(=O)NC2CCCC2)N(CC2CCCO2)C(=O)Cc2cccs2)cc1OC (centres undefined)	0	-3	3	12	18	3
NC(=S)Nc1cccc2[nH]ccc12	12	18	-8	-3	-2	-5
